pIC50, pKi: −log10 of the molar value.
Key:
[1] = target: T1, Serum paraoxonase/arylesterase 1 (Homo sapiens, UniProt P27169); assay: Inhibition of human serum PON1 using paraoxon as substrate by spectrophotometric analysis; conditions: for pIC50: read-out: IC50
In short: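 PON1 purified from human serum (ammonium sulphate precipitation, then hydrophobic interaction chromatography; stored with 2 mM CaCl2). Paraoxon 2 mM final; p-nitrophenol release followed at 412 nm for 2 min at 37 °C. Five inhibitor concentrations tested. Activity without compound taken as 100%. Measured in duplicate and corrected for non-enzymatic hydrolysis. IC50 read from activity-percentage graphs.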

[2] = target: T1, Serum paraoxonase/arylesterase 1; assay: Competitive inhibition of human serum PON1 using paraoxon as substrate by Lineweaver-Burk plot analysis
In short: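 Human serum PON1 purified by ammonium sulphate precipitation (60–80%) and hydrophobic interaction chromatography, stored with 2 mM CaCl2. Paraoxon hydrolysis followed by p-nitrophenol appearance at 412 nm for 2 min at 37 °C, pH 8.00. Eight paraoxon concentrations (0.5–1.2 mM) run at two inhibitor concentrations (6.7 µM and 4.7 µM). Readings taken in duplicate and corrected for non-enzymatic hydrolysis. Ki and inhibition type taken from Lineweaver–Burk plots.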

T1 sequence (P27169 whole entry): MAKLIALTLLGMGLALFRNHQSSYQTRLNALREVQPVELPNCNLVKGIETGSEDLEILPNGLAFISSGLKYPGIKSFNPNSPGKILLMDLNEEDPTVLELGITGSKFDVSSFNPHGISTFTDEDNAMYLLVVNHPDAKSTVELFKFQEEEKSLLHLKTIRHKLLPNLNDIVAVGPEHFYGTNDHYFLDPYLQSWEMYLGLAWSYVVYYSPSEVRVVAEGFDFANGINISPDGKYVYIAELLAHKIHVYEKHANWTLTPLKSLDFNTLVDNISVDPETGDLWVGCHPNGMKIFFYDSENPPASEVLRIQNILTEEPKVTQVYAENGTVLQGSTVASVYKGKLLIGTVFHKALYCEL

SMILES	pIC50 [1]	also measured
Cc1cc(C)c2c(CCl)cc(=O)oc2c1	4.50	
Cc1n(C)cc[n+]1Cn1nnc2ccccc21.[Cl-]		IC50 [1]: Not Active
c1ccc(C[n+]2cn(Cn3nnc4ccccc43)c3ccccc32)cc1	2.69	
c1ccc2c(c1)ncn2Cn1nnc2ccccc21	3.25	
COc1cc(C[n+]2cn(Cn3nnc4ccccc43)c3ccccc32)cc(OC)c1OC.[Cl-]		IC50 [1]: Not Active
CC(C)(C)c1ccc2oc(=O)cc(CCl)c2c1	4.40	
Cc1n(C)cc[n+]1Cc1nc2ccccc2[nH]1	3.20	
Cn1cc[n+](Cc2nc3ccccc3[nH]2)c1	4.72	
Cc1ccc2c(C[n+]3cn(Cn4nnc5ccccc54)c4ccccc43)cc(=O)oc2c1C	3.62	
CCCCn1cc[n+](Cc2cc(=O)oc3cc(C)cc(C)c23)c1	5.20	pKi [2]: 5.62
Cc1ccc2c(CCl)cc(=O)oc2c1C	4.67	
Cn1cc[n+](Cn2nnc3ccccc32)c1.[Cl-]		IC50 [1]: Not Active
O=C1COc2ccc(C(=O)C[n+]3cn(Cn4nnc5ccccc54)c4ccccc43)cc2N1	5.06	
Cc1cc(C)c2c(C[n+]3ccn(C)c3C)cc(=O)oc2c1	3.50	
CCCCn1cc[n+](Cc2nc3ccccc3[nH]2)c1	4.54	
CCCCn1cc[n+](Cn2nnc3ccccc32)c1.[Cl-]		IC50 [1]: Not Active
CC(C)(C)c1ccc2oc(=O)cc(C[n+]3cn(Cn4nnc5ccccc54)c4ccccc43)c2c1	3.20	
Cc1cc(C)c2c(C[n+]3ccn(C)c3)cc(=O)oc2c1	4.63	
[Cl-].c1ccc2c(c1)nnn2Cn1c[n+](Cn2nnc3ccccc32)c2ccccc21		IC50 [1]: Not Active
Cc1ccc(-c2cc3cc(O)c(O)cc3oc2=O)cc1	5.52	
CCCC[n+]1cn(Cn2nnc3ccccc32)c2ccccc21	2.48	
